# From ChEMBL document CHEMBL1137629, “Antiproliferative effect of dihydroxyacetone on Trypanosoma brucei bloodstream forms: cell cycle progression, subcellular alterations, and cell death” (Antimicrob Agents Chemother, 2007)
# The source made the active and inactive calls. No cut-off for these calls is given here.
# What was measured:
# Trypanosoma brucei [1] = assay: Trypanocidal activity against Trypanosoma brucei bloodstream form assessed as decrease in cell viability at 1 mM up to 40 mins by spectrophotometry; type: functional, organism-based
# Procedure, shortened: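 Viability as a carbon source. Bloodstream forms incubated in basic medium lacking glucose and serum: unsupplemented, with 1 mM glucose, or with 1 mM DHA. Cell density and motility followed over time. Triplicate, SD.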
# Trypanosoma brucei [2] = assay: Trypanocidal activity against Trypanosoma brucei bloodstream form at > 1 mM; type: functional, organism-based
# Trypanosoma brucei [3] = assay: Trypanocidal activity against Trypanosoma brucei bloodstream form assessed as cell death at 1 mM by spectrophotometry in presence of 1 mM glucose; type: functional, organism-based
# Trypanosoma brucei [4] = assay: Trypanocidal activity against Trypanosoma brucei bloodstream form at 4 mM up to 24 hrs by spectrophotometry; type: functional
# Procedure, shortened: (§1)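 Proliferation measured in complete medium (33 mM glucose, 15% serum) with a range of DHA concentrations. Cell density followed over 24 h. Triplicate, SD.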
# Trypanosoma brucei [5] = assay: Trypanocidal activity against Trypanosoma brucei bloodstream form at 5 mM up to 24 hrs by spectrophotometry; type: functional; procedure, shortened: as §1
# Trypanosoma brucei [6] = assay: Trypanocidal activity against Trypanosoma brucei bloodstream form assessed as phosphatase activity; type: functional, organism-based
# Procedure, shortened: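 Parasites in exponential growth diluted to 2 × 10⁵ cells/ml and cultured 24 h with 1–4 mM DHA. Lysis buffer with p-nitrophenyl phosphate (in 1 M sodium acetate pH 5.5, 1% Triton X-100) added. Read at 405 nm after 6 h at 37°C. IC₅₀ derived from phosphatase activity (Bodley method).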
# Trypanosoma brucei [7] = assay: Effect on morphological changes in Trypanosoma brucei bloodstream form assessed as presence of atypical combination of number of nucleus after 24 hrs using DAPI staining by phase-contrast microscopy; type: functional, organism-based
# Procedure, shortened: (§2)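 Bloodstream forms (MITat 1.2, EATRO 427) grown 24 h with or without DHA. Aliquots washed twice in PBS, resuspended, placed on slides and fixed with methanol. Stained 5 min with DAPI (0.1 μg/ml final), then washed. Phase-contrast and fluorescence images scored for nucleus/kinetoplast numbers (1N1K, 1N2K, 2N2K, 2N1K, abnormal). n = 4, Student's t test, SD.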
# Trypanosoma brucei [8] = assay: Effect on morphological changes in Trypanosoma brucei bloodstream form assessed as presence of kinetoplast after 24 hrs using DAPI staining by phase-contrast microscopy; type: functional, organism-based; procedure, shortened: as §2
# Trypanosoma brucei [9] = assay: Effect on morphological changes in Trypanosoma brucei bloodstream form assessed as presence of more than one flagellum at 5 mM after 20 hrs by scanning electron microscopy; type: functional, organism-based
# Procedure, shortened: (§3)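 Cells grown 20 h with 5 mM DHA. Fixed and stained as for TEM (glutaraldehyde, osmium tetroxide, uranyl acetate), then dehydrated through 50, 75, 95 and 100% ethanol. Critical-point dried and gold-palladium sputter-coated for scanning electron microscopy.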
# Trypanosoma brucei [10] = assay: Effect on morphological changes in Trypanosoma brucei bloodstream form assessed as presence of atypical combination of number of nucleus at 5 mM after 20 hrs by scanning electron microscopy; type: functional, organism-based; procedure, shortened: as §3
# Trypanosoma brucei [11] = assay: Effect on morphological changes in Trypanosoma brucei bloodstream form assessed as presence of kinetoplast at 5 mM after 20 hrs by scanning electron microscopy; type: functional, organism-based; procedure, shortened: as §3
# Trypanosoma brucei [12] = assay: Effect on morphological changes in Trypanosoma brucei bloodstream form assessed as presence of one or two nucleus at 3 mM after 24 hrs by transmission electron microscopy; type: functional, organism-based
# Procedure, shortened: (§4)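 Parasites exposed 24 h to 3 mM DHA. 10⁸ cells fixed 1 h at 4°C in 2% glutaraldehyde in 0.2 M sodium cacodylate with 0.12 M sucrose, held overnight in buffer, postfixed in 1.5% osmium tetroxide and stained with 0.5% uranyl acetate. Dehydrated in ethanol, cleared in propylene oxide, embedded in Agar 100. Sections stained with 5% uranyl acetate and 0.4% lead citrate for TEM. Rapamycin (5 μM) served as the autophagy positive control.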
# Trypanosoma brucei [13] = assay: Effect on morphological changes in Trypanosoma brucei bloodstream form assessed as increase in autophagic vaculoe structures at 3 mM after 24 hrs by transmission electron microscopy; type: functional, organism-based; procedure, shortened: as §4
# Trypanosoma brucei [14] = assay: Effect on morphological changes in Trypanosoma brucei bloodstream form assessed as change in cell nucleus at 3 mM after 24 hrs by transmission electron microscopy; type: functional, organism-based; procedure, shortened: as §4
# Trypanosoma brucei [15] = assay: Effect on cell cycle of Trypanosoma brucei bloodstream form assessed as increase in cells with two nuclei and one kinetoplast at 1 to 3 mM using DAPI staining by phase-contrast microscopy; type: functional, organism-based; procedure, shortened: as §2
# Trypanosoma brucei [16] = assay: Effect on cell cycle of Trypanosoma brucei bloodstream form assessed as induction of necrosis at 2 mM after 24 hrs using propidium iodide staining by FACS analysis; type: functional
# Procedure, shortened: (§5)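 Bloodstream forms exposed 24 h at 37°C, 5% CO₂. Cells at 2 × 10⁶/ml incubated 10 min with propidium iodide (5 μg/ml), and uptake read by flow cytometry as a measure of membrane integrity. Digitonin (6 μM) served as the necrosis positive control.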
# Trypanosoma brucei [17] = assay: Effect on cell cycle of Trypanosoma brucei bloodstream form assessed as induction of necrosis at 4 mM after 24 hrs using propidium iodide staining by FACS analysis; type: functional; procedure, shortened: as §5
# Trypanosoma brucei [18] = assay: Effect on cell cycle of Trypanosoma brucei bloodstream form assessed as DNA content at 1 mM after 24 hrs using propidium iodide staining by FACS analysis; type: functional
# Procedure, shortened: (§6)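 T. brucei bloodstream forms (MITat 1.2, strain EATRO 427), axenic culture at 37°C, 5% CO₂. Treated 24 h. At least 5 × 10⁵ cells washed in PBS, lysed hypotonically 30 min at room temperature in 10 mM phosphate buffer pH 7.4 with 6 μM digitonin. Nuclei stained with propidium iodide (10 μg/ml final) and analysed by flow cytometry for G₁/S/G₂ distribution and degraded DNA.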
# Trypanosoma brucei [19] = assay: Effect on cell cycle of Trypanosoma brucei bloodstream form assessed as DNA content at 2 mM after 24 hrs using propidium iodide staining by FACS analysis; type: functional; procedure, shortened: as §6
# Trypanosoma brucei [20] = assay: Effect on cell cycle of Trypanosoma brucei bloodstream form assessed as DNA content at 3 mM after 24 hrs using propidium iodide staining by FACS analysis; type: functional; procedure, shortened: as §6
# Trypanosoma brucei [21] = assay: Effect on cell cycle of Trypanosoma brucei bloodstream form assessed as DNA content at 5 uM after 24 hrs using propidium iodide staining by FACS analysis; type: functional; procedure, shortened: as §6
# Trypanosoma brucei [22] = assay: Effect on morphological changes in Trypanosoma brucei bloodstream form assessed as presence of glycosomes at 3 mM after 24 hrs by transmission electron microscopy; type: functional, organism-based; procedure, shortened: as §4
# Trypanosoma brucei [23] = assay: Induction of apoptosis-like programmed cell death in Trypanosoma brucei bloodstream form assessed as loss of mitochondrial-membrane potential at 1 mM after 24 hrs by TMRE staining; type: functional
# Procedure, shortened: (§7)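 T. brucei MITat 1.2 (EATRO 427) bloodstream forms were grown axenically at 37°C, 5% CO₂ and exposed to DHA for 24 h. Cells at 10⁶/ml were stained with 25 nM TMRE in culture medium for 30 min at 37°C and read at once by flow cytometry. Depolarization control: valinomycin 100 nM. Lower fluorescence signifies lost membrane potential.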
# Trypanosoma brucei [24] = assay: Induction of apoptosis-like programmed cell death in Trypanosoma brucei bloodstream form assessed as loss of mitochondrial-membrane potential at 3 mM after 24 hrs by TMRE staining; type: functional; procedure, shortened: as §7
# Trypanosoma brucei [25] = assay: Induction of apoptosis-like programmed cell death in Trypanosoma brucei bloodstream form assessed as loss of mitochondrial-membrane potential at 5 uM after 24 hrs by TMRE staining; type: functional
# Trypanosoma brucei [26] = assay: Induction of apoptosis-like programmed cell death in Trypanosoma brucei bloodstream form assessed as increase in intracellular reactive oxygen species production at 5 uM after 24 hrs by FACS analysis; type: functional
# Trypanosoma brucei [27] = assay: Induction of necrosis in Trypanosoma brucei bloodstream form assessed as death of total cell population at > 4 mM up to 24 hrs using propidium iodide staining by FACS analysis
smiles,measurement,setting,value
O=C(CO)CO [DIHYDROXYACETONE],Activity,Trypanosoma brucei [1],inactive
same,Activity,Trypanosoma brucei [2],Active
same,Activity,Trypanosoma brucei [3],inactive
same,Activity,Trypanosoma brucei [4],100%
same,Activity,Trypanosoma brucei [5],100%
same,IC50,Trypanosoma brucei [6],1030 µM
same,Activity,Trypanosoma brucei [7],Dose-dependent effect
same,Activity,Trypanosoma brucei [8],Dose-dependent effect
same,Activity,Trypanosoma brucei [9],Active
same,Activity,Trypanosoma brucei [10],inactive
same,Activity,Trypanosoma brucei [11],inactive
same,Activity,Trypanosoma brucei [12],Active
same,Activity,Trypanosoma brucei [13],Active
same,Activity,Trypanosoma brucei [14],inactive
same,Activity,Trypanosoma brucei [15],Active
same,Activity,Trypanosoma brucei [16],8.3%
same,Activity,Trypanosoma brucei [17],12.9%
same,Activity,Trypanosoma brucei [18],4.5%
same,Activity,Trypanosoma brucei [19],9%
same,Activity,Trypanosoma brucei [20],8%
same,Activity,Trypanosoma brucei [21],47%
same,Activity,Trypanosoma brucei [22],Active
same,Activity,Trypanosoma brucei [23],4.9%
same,Activity,Trypanosoma brucei [24],12.3%
same,Activity,Trypanosoma brucei [25],31.4%
same,Activity,Trypanosoma brucei [26],33.6%
same,Activity,Trypanosoma brucei [27],Active
